Data on 7 molecules can be found in PubChem BioAssay.

The nature of assay [1]: inhibitors of TNFa-induced NFkB p65 translocation, primary screen, imaging, HUVEC, MLSMR starter and 10KST1 sets (AID 438;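 active = inhibition above 20% together with a positive visual image hit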;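 also: compound added about 3h40 before a 20 min TNFalpha stimulation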;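 as to inhibition: signal is the nuclear over cytoplasmic p65 intensity ratio per well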). The settings on record: HUVEC TNFa-induced p65 nuclear translocation; cell count: measured here: nuclei count (cytotoxicity indicator), at 2.08 µM; inhibition: at 2 µM, stronger effect = higher value, 0% TNFa-plus-vehicle, 100% no-TNFa wells.
Assay [2] can be described thus: endothelial E-selectin expression blockers – imaging, HUVEC, immunofluorescence, MLSMR starter and 10KST1 sets, primary screen (AID 487).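 As to inhibition: signal is fraction of cell area covered by stained E-selectin grains.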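 As to nuclei count: 100% = median nuclei count of all wells on the same plate.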 Particulars: HUVEC TNFalpha-induced E-selectin immunofluorescence imaging, at 2 µM; inhibition: stronger effect = higher value; nuclei count: measured here: cell number, toxicity.
Assay [3] can be described thus: Primary imaging screen for DUSP6 inhibitors that restore phospho-Erk in transfected HeLa cells, chemical complementation (AID 609;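 active = compounds giving at least 50% inhibition in the cell-based MKP-3 phosphatase rescue imaging test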;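 as to inhibition: phospho-Erk level distribution per well compared with pooled transfected vehicle control wells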). Particulars: HeLa MKP-3 transfected, phospho-Erk imaging KS statistic, at 10 µM, cells stimulated with TPA for 15 min.
The target in assay [4] is Dual specificity protein phosphatase 6 (Homo sapiens) (UniProt Q16828). Described as above. Particulars: HeLa MKP-3 transfected, phospho-Erk imaging KS statistic; at 10 µM; stronger effect = higher value; cells stimulated with TPA for 15 min.
Chain of Dual specificity protein phosphatase 6 (Homo sapiens) (Q16828 whole entry, looked up): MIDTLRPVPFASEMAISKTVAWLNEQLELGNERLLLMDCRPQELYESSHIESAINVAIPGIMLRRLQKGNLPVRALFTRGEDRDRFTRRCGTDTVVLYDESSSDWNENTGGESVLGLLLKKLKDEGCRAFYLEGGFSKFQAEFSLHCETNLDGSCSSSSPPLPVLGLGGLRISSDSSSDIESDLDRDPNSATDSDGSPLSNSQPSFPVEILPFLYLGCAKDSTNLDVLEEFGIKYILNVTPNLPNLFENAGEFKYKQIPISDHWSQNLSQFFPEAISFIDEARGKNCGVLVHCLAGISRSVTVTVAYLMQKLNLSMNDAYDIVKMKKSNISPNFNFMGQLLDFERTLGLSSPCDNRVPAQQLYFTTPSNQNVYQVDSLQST
For assay [5], the target named is Voltage-gated potassium channel subunit beta-2 (Rattus norvegicus) (UniProt P62483). The assay can be described thus: inhibitors of rat Kvbeta2 reductase activity – biochemical, NADPH fluorescence, primary screen (AID 622;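 active = fluorescence slope higher than the sample average by over 3 SD, cut at about -0.22 in these data, passing the limit was not always enough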;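 also: slope of raw intensity against log time taken from 70 to 1610 s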). Particulars: recombinant KvBeta, 4-cyanobenzaldehyde reduction, at 10 µM, stronger effect = higher value.
Chain of Voltage-gated potassium channel subunit beta-2 (Rattus norvegicus) (P62483 whole entry, looked up): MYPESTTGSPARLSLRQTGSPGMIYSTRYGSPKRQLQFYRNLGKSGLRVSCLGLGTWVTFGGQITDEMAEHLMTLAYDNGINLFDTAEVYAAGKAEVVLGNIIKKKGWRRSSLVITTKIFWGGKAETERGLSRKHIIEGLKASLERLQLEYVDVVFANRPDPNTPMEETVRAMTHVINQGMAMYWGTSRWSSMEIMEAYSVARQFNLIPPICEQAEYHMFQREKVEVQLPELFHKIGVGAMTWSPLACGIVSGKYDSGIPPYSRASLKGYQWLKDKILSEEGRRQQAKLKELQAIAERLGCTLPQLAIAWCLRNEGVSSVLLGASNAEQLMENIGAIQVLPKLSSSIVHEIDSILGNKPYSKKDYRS
Assay [6] has the same target. The assay can be described thus: enhancers of rat Kvbeta2 NADPH turnover – biochemical, NADPH fluorescence, primary screen (AID 623;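 active = NADPH fluorescence slope more negative than the mean of all samples by about 3 SD, 99.7% confidence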;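 also: fluorescence intensity change per second fitted from 20 to 320 s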). Particulars: Recombinant KvBeta, NADPH fluorescence decrease slope, 10 min; at 10 µM; stronger effect = lower value.
In assay [7] the target is Muscarinic acetylcholine receptor M4 (Homo sapiens) (UniProt P08173). The assay can be described thus: M4-linked GIRK flux change, two-sided – cell-based, HEK293 M4/GIRK, thallium flux, BTC-AM, M4 allosteric agonist project, primary screen (AID 625;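 active = fluorescence slope after compound addition differing from the mean of all tested samples at 99.7% confidence, mostly higher but some lower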;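 also: thallium influx through GIRK channels coupled to M4 in HEK293 cells with BTC-AM dye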). The settings on record: at 10 µM, actives lie on both sides. The procedure, abridged: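 assay system = HEK293 cells with M4 receptor and GIRK channels | medium = pH 7.3 thallium assay buffer | doses = 10 µM final, single point | timing = cells overnight at 37 °C, BTC-AM loading 1 h, reads 2 min total | signal = BTC-AM fluorescence, 1 Hz kinetic reads | read-out = post-addition slope, 15–24 s, of baseline-normalized fluorescence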
Chain of Muscarinic acetylcholine receptor M4 (Homo sapiens) (P08173 whole entry, looked up): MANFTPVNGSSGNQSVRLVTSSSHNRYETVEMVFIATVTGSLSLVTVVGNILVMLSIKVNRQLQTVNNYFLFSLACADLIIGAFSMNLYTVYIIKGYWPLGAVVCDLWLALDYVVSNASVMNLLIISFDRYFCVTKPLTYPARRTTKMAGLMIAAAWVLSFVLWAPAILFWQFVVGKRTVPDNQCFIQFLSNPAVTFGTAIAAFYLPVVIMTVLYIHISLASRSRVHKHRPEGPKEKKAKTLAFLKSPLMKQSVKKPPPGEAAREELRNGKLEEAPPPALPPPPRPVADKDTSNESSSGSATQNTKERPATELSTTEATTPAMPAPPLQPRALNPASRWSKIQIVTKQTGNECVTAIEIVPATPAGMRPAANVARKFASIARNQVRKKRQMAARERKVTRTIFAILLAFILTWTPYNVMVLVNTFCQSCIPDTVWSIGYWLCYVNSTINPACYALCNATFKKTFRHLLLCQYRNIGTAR

Assay [8] can be described thus: inhibitors of larval lipid processing in zebrafish, primary screen, whole organism, PED6 fluorescence, gall bladder and intestine (AID 686;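 active = a full or partial loss of lipid-probe fluorescence in the fish gall bladder, intestine or both, judged by eye; inactive = no fluorescence loss, or compound toxic to the fish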;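 also: larvae 5 to 7 days old with five fish per well; signal comes from phospholipase A2 cleavage of quenched PED6 carried via bile; overnight exposure to compound and PED6 before scoring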). Particulars: Zebrafish larvae PED6 lipid processing, fluorescence scoring; screened at 20 µM (by protocol). The method, boiled down: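 Also added: quenched phospholipase substrate PED6, 100 nM final, ingested by larvae; System: zebrafish larvae, 5-7 d; Quantity: 5 larvae per well; Compound: 20 µM single dose; Schedule: overnight compound and PED6 incubation; Read-out: visual per-well fluorescence inhibition score; Measured by: By-eye fluorescence microscopy; Medium: E3.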

A short description of assay [9]: loss of swimming-algae plug formation – whole organism, Chlamydomonas reinhardtii, WT vs cilia-less mutant, absorbance, 96-well, primary screen (AID 463189;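 active = inhibition at or above 50% relative to wild type and mutant plate controls; inactive = inhibition below 50%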;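 also: 0% = wild type cc124 cells in DMSO and 100% = ciliumless bld1 mutant cells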). The settings on record: Chlamydomonas reinhardtii gravitaxis, OD600 absorbance, 2 days; at 10 µM; stronger effect = higher value.
Setting [10] is: measured here: cell density z-score.
Setting [11] is: measured here: nuclear c-Myc green intensity z-score.
Setting [12] is: measured here: nuclear pErk red intensity z-score, stronger effect = higher value.

Active and inactive are the calls of the source.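 The calls were made as follows, unless noted: active = visually confirmed hit in the image check and inhibition above 20%; inconclusive = visually confirmed hit but inhibition not above 20%; inactive = no visual hit in the image check.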

One may read the inhibition as the change of the read-out against control, counted positive when it falls. Consider `CN(C)CCCN1C(=O)C(=O)/C(=C(/O)c2ccccc2)C1c1ccccn1` (stereo unspecified), for which, in assay [1], the cell count stood at 473. In addition, the inhibition in [1] is -8.2% (inactive); in assay [2] it was -97.3% (inactive); in [4], 1.04% (inactive); in [9] it was 10.1% (inactive). In assay [2], this molecule yielded a nuclei count of 158%. Moreover, the z-score in assay [3] (setting [10]) was 1.03; in [3] (setting [11]), -1.2; in assay [3] (setting [12]), 0.352. For the same molecule, the fluorescence slope in assay [5] is -0.486 (inactive); in assay [7], 0.00459 (inactive). Also, the NADPH fluorescence slope in assay [6] is -6.1e-05 (inactive). In addition, the molecule was called inactive in [8].

Take `CCOCCn1c(SCc2c(F)cccc2Cl)nc2c1c(=O)[nH]c(=O)n2C`: in [1], the cell count worked out at 620. The inhibition in assay [1] was 3.9% (inactive); in assay [2], -40.4% (inactive); in [4], -9.53% (inactive); in assay [9] it was -4.7% (inactive). Moreover, the nuclei count in assay [2] came out at 114%. Besides, the z-score is -0.473 in assay [3] (setting [10]), 0.0694 in assay [3] (setting [11]) and 0.197 in assay [3] (setting [12]). Further, the results for the fluorescence slope in assay [5] and in assay [7] were -0.472 (inactive) and 0.00638 (inactive), respectively. Besides, the NADPH fluorescence slope in assay [6] is -4.5e-05 (inactive). Moreover, the call in assay [8] was inactive.

Turning to `Cc1ccc(-n2ncc3c(NCc4ccc5c(c4)OCO5)ncnc32)c(C)c1`, the cell count in assay [1] came out at 543. Besides, the inhibition was -12.5% (inactive) in assay [1], -35.3% (inactive) in [2], 11.4% (inactive) in assay [4] and 47.1% (inactive) in assay [9]. Besides, the nuclei count in assay [2] turned out to be 135%. The z-score in assay [3] (setting [10]) is -0.519; in assay [3] (setting [11]), 1.64; in assay [3] (setting [12]), -0.848. Moreover, the figures for the fluorescence slope in assay [5] and in assay [7] were -0.376 (inactive) and 0.0052 (inactive), respectively. Further, in assay [6], the NADPH fluorescence slope is 4.1e-06 (inactive). Moreover, the call in assay [8] was inactive.

With `O=C(Nc1ccccn1)c1ccc(=O)[nH]n1`, the cell count in assay [1] amounted to 634. Besides, the inhibition in assay [1] is 4.2% (inactive); in assay [2], -92.2% (inactive); in [4] it was 6.51% (inactive); in assay [9], 20.6% (inactive). The nuclei count in assay [2] amounted to 134%. Moreover, the results for the z-score in assay [3] (setting [10]), in assay [3] (setting [11]) and in [3] (setting [12]) were 0.857, -1.57 and -0.248, respectively. In addition, the results for the fluorescence slope in [5] and in assay [7] were -0.475 (inactive) and 0.00627 (inactive), respectively. The NADPH fluorescence slope in assay [6] is -0.0002 (inactive). Further, the molecule was called inactive in assay [8].

As to `COc1ccc(OCC(O)CN2C(=O)NC(C)(C)C2=O)cc1` (stereo unspecified), in [1], the cell count worked out at 617. Moreover, the inhibition in assay [1] was -6.4% (inactive); in [2], 33.5% (inactive); in [4] it was 9.42% (inactive); in assay [9] it was -2.72% (inactive). The same molecule yielded a nuclei count in assay [2] of 155%. The z-score was 0.439 in assay [3] (setting [10]), -0.253 in assay [3] (setting [11]) and -0.891 in assay [3] (setting [12]). For the same molecule, the figures for the fluorescence slope in assay [5] and in [7] were -0.419 (inactive) and 0.0058 (inactive), respectively. The NADPH fluorescence slope in assay [6] was -3.6e-05 (inactive). In addition, the call in [8] was inactive.

Take `Cc1ccc(-c2nnc(-c3ccccc3)o2)cc1Br`: the cell count in assay [1] was 570. Also, the inhibition was -3.8% (inactive) in assay [1], 33% (inactive) in assay [2], 1.63% (inactive) in assay [4] and 2.02% (inactive) in assay [9]. In assay [2], this molecule returned a nuclei count of 98.9%. The z-score in [3] (setting [10]) was -0.752; in [3] (setting [11]), 0.492; in assay [3] (setting [12]) it was -1.02. Moreover, the fluorescence slope in [5] was -0.564 (inactive); in assay [7], 0.00616 (inactive). In addition, the NADPH fluorescence slope in assay [6] was 6e-06 (inactive). The molecule was classed as inactive in assay [8].

As for `COC(=O)CSCC(=O)Nc1cc2c(cc1C(C)=O)OCO2`, the cell count in assay [1] was determined as 333. Besides, the inhibition in [1] is -6.3% (inactive); in [2], -95.3% (inactive); in [4], -4.78% (inactive); in [9] it was 22.6% (inactive). Moreover, in [2], the nuclei count was found to be 76.4%. Further, the z-score in [3] (setting [10]) was 0.0556; in assay [3] (setting [11]), -1.11; in assay [3] (setting [12]), 1.67. For the same molecule, the fluorescence slope was -0.452 (inactive) in assay [5] and 0.00475 (inactive) in [7]. For the same molecule, in assay [6], the NADPH fluorescence slope is 1.5e-05 (inactive). Moreover, in assay [8], the outcome was inactive.
